Here are results for 20 compounds from ChEMBL document CHEMBL4270649 (Eur J Med Chem, 2018).

The target in data set [1] is Myosin light chain kinase 2, skeletal/cardiac muscle (Homo sapiens) (UniProt Q9H1R3). The data set is described as follows: Inhibition of human full length GST-tagged MLCK2 expressed in baculovirus expression system at 1.25 uM in presence of 100 uM ATP relative to control.
In data set [2] the target is Homeodomain-interacting protein kinase 1 (Homo sapiens) (UniProt Q86Z02). The data set is described as follows: Inhibition of human GST-tagged HIPK1 expressed in baculovirus expression system at 1.25 uM in presence of 100 uM ATP relative to control.
Homeodomain-interacting protein kinase 1 (Homo sapiens), sequence (Q86Z02 whole entry, looked up): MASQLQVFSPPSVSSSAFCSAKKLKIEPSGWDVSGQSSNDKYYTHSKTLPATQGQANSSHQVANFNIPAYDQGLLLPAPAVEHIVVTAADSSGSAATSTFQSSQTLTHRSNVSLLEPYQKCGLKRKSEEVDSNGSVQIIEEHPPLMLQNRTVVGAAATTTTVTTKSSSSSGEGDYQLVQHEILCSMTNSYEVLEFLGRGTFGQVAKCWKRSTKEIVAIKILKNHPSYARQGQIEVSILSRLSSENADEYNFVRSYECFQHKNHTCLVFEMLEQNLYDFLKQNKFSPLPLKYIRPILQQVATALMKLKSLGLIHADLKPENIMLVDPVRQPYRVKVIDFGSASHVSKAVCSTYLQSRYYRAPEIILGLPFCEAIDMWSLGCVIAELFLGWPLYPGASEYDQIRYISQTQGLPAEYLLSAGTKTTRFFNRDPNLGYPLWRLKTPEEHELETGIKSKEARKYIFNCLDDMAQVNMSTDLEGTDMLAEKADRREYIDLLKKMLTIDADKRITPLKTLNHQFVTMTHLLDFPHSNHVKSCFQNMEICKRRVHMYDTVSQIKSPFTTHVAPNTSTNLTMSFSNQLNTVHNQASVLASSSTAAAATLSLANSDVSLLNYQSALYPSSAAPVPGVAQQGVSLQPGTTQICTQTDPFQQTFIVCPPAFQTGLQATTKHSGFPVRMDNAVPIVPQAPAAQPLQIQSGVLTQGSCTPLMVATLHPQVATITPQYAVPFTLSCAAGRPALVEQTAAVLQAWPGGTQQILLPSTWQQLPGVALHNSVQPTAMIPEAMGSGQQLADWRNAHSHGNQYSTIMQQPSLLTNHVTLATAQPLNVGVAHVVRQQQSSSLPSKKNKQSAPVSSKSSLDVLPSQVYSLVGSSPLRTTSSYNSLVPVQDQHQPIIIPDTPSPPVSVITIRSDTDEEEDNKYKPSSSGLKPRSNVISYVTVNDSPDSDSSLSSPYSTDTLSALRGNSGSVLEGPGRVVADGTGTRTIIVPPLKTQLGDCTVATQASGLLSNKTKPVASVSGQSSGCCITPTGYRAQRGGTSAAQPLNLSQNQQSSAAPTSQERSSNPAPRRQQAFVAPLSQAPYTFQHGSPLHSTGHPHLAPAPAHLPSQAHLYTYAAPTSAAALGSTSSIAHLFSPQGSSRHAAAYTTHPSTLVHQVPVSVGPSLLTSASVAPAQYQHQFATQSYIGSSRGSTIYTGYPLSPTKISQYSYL
Data set [3] deals with Cyclin-dependent kinase 5/CDK5 activator 1 (Homo sapiens) (UniProt Q00535+Q15078). In words: Inhibition of full length human GST/His-tagged CDK5/p25 expressed in baculovirus expression system at 1.25 uM in presence of 100 uM ATP by Z'-Lyte assay relative to control.
Cyclin-dependent kinase 5/CDK5 activator 1 (Homo sapiens), sequence (Q00535 whole entry): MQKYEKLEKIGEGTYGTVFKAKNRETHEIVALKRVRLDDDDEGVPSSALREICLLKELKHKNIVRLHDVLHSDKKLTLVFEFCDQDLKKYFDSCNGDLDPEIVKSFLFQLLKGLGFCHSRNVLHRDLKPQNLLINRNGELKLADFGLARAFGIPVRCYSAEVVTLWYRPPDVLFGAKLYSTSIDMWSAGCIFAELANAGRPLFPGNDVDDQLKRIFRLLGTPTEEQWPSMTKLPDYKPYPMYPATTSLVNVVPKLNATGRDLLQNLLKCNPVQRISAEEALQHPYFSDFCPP
Cyclin-dependent kinase 5/CDK5 activator 1 (Homo sapiens), sequence (Q15078 99-307 partner limits assumed): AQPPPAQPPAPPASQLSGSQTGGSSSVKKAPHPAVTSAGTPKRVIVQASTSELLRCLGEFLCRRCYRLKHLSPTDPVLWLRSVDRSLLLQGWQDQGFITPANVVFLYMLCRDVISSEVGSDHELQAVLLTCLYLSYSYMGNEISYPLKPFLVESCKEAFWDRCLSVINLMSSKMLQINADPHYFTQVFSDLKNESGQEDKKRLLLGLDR
The nature of data set [4]: Cytotoxicity against human HeLa cells assessed as cell viability at 1 uM after 3 days by XTT assay relative to control. In kind it is cell-based. As to conditions: read-out: Activity. (Tetrazolium dyes change colour on reduction, which living cells bring about.)
A short description of data set [5]: Half life in human liver S9 fraction at 0.3 uM in presence of NADP+/UDPGA by LC-MS/MS analysis. In kind it is ADME, subcellular. The procedure, abridged: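 Compound was incubated with human S9 fraction and samples were taken at defined time points. Remaining parent was quantified by LC-MS/MS: ESI triple quadrupole, RP C18 column, water/acetonitrile with 0.1% TFA, 5–100% B over 7 min at 400 µL/min. Half-life was calculated from the remaining-parent data.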

The target in data set [6] is Dual specificity protein kinase CLK1 (Homo sapiens, UniProt P49759). In words: Inhibition of recombinant human GST-tagged CLK1 (129 to 484 residues) expressed in Escherichia coli using GRSRSRSRSRSRSRSR as substrate after 15 mins in presence of 15 uM [gamma32P]ATP by phosphor imaging analysis.
Dual specificity protein kinase CLK1, sequence (P49759 whole entry, the tested form may be a part): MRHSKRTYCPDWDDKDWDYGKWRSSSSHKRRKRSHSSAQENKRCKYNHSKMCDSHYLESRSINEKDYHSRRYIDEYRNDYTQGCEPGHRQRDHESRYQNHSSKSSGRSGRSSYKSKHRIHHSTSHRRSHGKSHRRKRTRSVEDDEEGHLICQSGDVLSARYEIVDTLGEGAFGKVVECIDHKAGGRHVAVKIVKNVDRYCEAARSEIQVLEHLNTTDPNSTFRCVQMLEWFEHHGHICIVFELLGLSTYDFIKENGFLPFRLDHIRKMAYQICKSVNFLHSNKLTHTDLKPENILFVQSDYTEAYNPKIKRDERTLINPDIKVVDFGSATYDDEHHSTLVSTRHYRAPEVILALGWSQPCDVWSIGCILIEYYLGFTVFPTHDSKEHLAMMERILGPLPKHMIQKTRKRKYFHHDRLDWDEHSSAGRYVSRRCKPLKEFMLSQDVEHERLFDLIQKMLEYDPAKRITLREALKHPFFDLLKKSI
In data set [7] the target is Dual specificity protein kinase CLK2 (Homo sapiens) (UniProt P49760). The data set is described as follows: Inhibition of human GST-tagged CLK2 expressed in baculovirus expression system at 1.25 uM in presence of 100 uM ATP relative to control.
The target in data set [8] is T1, Dual specificity tyrosine-phosphorylation-regulated kinase 1B (Homo sapiens, UniProt Q9Y463). As to conditions: 0.25 h, read-out: INH.
T1 sequence (Q9Y463 whole entry): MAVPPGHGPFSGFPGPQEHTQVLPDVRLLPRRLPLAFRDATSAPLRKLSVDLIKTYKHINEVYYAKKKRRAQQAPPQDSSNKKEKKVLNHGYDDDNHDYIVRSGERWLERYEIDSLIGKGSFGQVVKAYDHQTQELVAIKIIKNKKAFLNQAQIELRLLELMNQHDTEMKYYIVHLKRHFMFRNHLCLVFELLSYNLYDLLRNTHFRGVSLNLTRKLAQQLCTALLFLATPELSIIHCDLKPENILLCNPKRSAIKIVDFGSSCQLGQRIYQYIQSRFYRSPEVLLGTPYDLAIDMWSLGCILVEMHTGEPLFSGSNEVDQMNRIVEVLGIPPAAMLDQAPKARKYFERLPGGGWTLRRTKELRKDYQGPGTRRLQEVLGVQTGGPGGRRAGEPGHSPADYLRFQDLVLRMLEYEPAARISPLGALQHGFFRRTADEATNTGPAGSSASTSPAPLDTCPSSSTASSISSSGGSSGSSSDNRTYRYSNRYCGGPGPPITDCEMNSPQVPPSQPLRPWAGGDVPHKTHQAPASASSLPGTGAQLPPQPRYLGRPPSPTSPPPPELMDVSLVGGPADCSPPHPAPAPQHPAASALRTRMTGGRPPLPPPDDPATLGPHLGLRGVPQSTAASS
The target of data set [9] is T2, Dual specificity tyrosine-phosphorylation-regulated kinase 1A (Homo sapiens, UniProt Q13627). The data set is described as follows: Inhibition of DYRK1A in human HeLa cells harboring GFP-SF3b1-NT assessed as reduction in SF3b1 phosphorylation at T343 residue after 18 hrs by Western blot analysis. In kind it is cell-based. (Immunoblotting shows a protein as a band on a membrane.)

For data set [10], the target named is T3, Serine/threonine-protein kinase haspin (Homo sapiens, UniProt Q8TF76).
T3 sequence (Q8TF76 whole entry): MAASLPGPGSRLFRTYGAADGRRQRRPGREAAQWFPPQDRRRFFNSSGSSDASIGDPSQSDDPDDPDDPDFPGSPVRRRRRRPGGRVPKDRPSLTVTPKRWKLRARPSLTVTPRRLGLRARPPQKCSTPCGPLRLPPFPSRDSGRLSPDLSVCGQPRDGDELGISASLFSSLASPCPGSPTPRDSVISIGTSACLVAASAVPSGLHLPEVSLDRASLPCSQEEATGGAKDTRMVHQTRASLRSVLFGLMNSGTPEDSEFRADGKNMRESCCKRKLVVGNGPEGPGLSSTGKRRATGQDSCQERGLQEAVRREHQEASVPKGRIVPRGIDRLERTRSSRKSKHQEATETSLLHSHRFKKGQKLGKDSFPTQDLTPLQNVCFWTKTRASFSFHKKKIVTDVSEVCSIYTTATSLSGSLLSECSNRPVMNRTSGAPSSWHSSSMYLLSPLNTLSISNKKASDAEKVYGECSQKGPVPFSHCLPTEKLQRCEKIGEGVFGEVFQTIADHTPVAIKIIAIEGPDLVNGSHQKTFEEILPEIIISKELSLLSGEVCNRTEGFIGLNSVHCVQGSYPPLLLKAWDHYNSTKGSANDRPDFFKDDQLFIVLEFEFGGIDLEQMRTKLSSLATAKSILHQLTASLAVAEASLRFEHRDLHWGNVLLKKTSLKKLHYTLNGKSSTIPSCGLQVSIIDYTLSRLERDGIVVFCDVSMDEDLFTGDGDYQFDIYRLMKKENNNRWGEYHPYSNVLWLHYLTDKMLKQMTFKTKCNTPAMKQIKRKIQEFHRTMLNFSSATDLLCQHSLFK
In words: Inhibition of human GST-tagged haspin expressed in baculovirus expression system in presence of 100 uM ATP.

The target of data set [11] is T2, Dual specificity tyrosine-phosphorylation-regulated kinase 1A. In words: Inhibition of recombinant human N-terminal His6-tagged DYRK1A expressed in Escherichia coli BL21(DE3) using KKISGRLSPIMTEQ-NH2 as substrate after 15 mins in presence of 15 uM [gamma32P]ATP by phosphor imaging analysis.
Data set [12] addresses T1, Dual specificity tyrosine-phosphorylation-regulated kinase 1B. In words: Inhibition of full length recombinant human GST-tagged DYRK1B expressed in baculovirus expression system using KKISGRLSPIMTEQ-NH2 as substrate after 15 mins in presence of 15 uM [gamma32P]ATP by phosphor imaging analysis.
The target of data set [13] is T2, Dual specificity tyrosine-phosphorylation-regulated kinase 1A. In words: Inhibition of recombinant human N-terminal His6-tagged DYRK1A expressed in Escherichia coli BL21(DE3) at 1.25 uM using KKISGRLSPIMTEQ-NH2 as substrate after 15 mins in presence of 15 uM [gamma32P]ATP by phosphor imaging analysis relative to control.
The target of data set [14] is SRSF protein kinase 1 (Homo sapiens) (UniProt Q96SB4). In words: Inhibition of full length human His-tagged SRPK1 expressed in baculovirus expression system at 1.25 uM in presence of 100 uM ATP relative to control.
For data set [15], the target named is BDNF/NT-3 growth factors receptor (Homo sapiens) (UniProt Q16620). The data set is described as follows: Inhibition of human His-tagged TRK-B expressed in baculovirus expression system at 1.25 uM in presence of 100 uM ATP relative to control.
BDNF/NT-3 growth factors receptor (Homo sapiens), sequence (Q16620 32-822 limits assumed): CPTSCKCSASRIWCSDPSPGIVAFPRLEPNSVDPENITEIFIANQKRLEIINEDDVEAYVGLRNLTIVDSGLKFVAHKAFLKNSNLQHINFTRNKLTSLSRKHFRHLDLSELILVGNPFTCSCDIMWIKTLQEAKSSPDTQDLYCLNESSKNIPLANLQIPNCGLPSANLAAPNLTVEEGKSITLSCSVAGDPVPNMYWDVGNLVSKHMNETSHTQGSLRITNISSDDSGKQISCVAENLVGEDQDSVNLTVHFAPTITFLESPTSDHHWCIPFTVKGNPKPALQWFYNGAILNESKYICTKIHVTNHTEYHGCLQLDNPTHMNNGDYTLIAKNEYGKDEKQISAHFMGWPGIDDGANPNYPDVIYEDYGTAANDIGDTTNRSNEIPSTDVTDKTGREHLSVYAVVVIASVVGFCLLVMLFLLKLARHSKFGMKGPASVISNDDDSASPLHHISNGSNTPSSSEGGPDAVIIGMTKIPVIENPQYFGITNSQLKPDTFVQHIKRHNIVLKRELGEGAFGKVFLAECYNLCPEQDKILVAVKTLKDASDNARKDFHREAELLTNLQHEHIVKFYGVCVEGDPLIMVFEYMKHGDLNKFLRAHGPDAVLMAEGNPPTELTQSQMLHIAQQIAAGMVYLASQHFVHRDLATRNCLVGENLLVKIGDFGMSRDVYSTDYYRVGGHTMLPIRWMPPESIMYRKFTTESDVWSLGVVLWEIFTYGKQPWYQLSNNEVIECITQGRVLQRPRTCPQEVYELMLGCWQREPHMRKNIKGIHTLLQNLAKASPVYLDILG
The target of data set [16] is Serine/threonine-protein kinase pim-1 (Homo sapiens) (UniProt P11309). The data set is described as follows: Inhibition of full length human His-tagged PIM1 expressed in baculovirus expression system at 1.25 uM in presence of 100 uM ATP relative to control.
Serine/threonine-protein kinase pim-1 (Homo sapiens), sequence (P11309 whole entry, looked up, canonical isoform): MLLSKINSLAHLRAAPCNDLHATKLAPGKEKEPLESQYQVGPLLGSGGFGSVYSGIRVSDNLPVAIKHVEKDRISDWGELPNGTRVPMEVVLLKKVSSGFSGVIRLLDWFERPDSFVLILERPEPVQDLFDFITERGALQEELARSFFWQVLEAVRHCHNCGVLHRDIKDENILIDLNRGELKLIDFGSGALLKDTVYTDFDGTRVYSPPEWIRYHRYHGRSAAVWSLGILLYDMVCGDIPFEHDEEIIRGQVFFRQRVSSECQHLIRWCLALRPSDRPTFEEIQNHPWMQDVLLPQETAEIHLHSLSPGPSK
In data set [17] the target is Casein kinase I isoform delta (Homo sapiens) (UniProt P48730). In words: Inhibition of CK1delta (unknown origin) at 1.25 uM in presence of 100 uM ATP relative to control.
Casein kinase I isoform delta (Homo sapiens), sequence (P48730 whole entry, looked up, canonical isoform): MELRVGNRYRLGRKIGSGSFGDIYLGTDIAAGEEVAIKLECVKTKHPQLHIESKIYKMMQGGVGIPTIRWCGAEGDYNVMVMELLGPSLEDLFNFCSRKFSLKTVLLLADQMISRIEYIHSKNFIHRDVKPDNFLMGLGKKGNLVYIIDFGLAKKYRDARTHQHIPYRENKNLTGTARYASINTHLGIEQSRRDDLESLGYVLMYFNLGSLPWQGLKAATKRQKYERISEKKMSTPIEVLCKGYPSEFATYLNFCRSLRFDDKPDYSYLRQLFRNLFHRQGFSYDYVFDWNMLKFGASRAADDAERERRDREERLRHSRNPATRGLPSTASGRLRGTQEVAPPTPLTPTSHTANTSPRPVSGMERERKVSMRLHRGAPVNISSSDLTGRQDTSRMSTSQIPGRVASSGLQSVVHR
Data set [18] is described as follows: Cytotoxicity against human HeLa cells assessed as cell viability at 10 uM after 3 days by XTT assay relative to control. It is filed as cell-based. As to conditions: read-out: Activity.
Data set [19] addresses T4, Serine/threonine-protein kinase 17A (Homo sapiens) (UniProt Q9UEE5).
T4 sequence (whole entry): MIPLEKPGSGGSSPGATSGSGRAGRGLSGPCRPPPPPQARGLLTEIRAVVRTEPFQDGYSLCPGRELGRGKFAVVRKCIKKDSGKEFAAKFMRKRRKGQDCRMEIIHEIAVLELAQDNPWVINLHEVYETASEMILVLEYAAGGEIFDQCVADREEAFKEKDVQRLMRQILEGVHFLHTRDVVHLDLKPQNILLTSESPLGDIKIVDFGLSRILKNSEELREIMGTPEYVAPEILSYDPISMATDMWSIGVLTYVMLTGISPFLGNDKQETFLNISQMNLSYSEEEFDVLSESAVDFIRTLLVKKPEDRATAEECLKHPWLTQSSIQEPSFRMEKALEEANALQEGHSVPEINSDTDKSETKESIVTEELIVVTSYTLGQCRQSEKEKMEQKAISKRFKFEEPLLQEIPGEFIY
The data set is described as follows: Inhibition of full length human GST-tagged STK17A expressed in baculovirus expression system at 1.25 uM in presence of 100 uM ATP relative to control.

Data set [20] addresses T3, Serine/threonine-protein kinase haspin. In words: Inhibition of human GST-tagged haspin expressed in baculovirus expression system at 1.25 uM in presence of 100 uM ATP relative to control.
A short description of data set [21]: Cytotoxicity against human HeLa cells assessed as cell viability at 3 uM after 3 days by XTT assay relative to control. In kind it is cell-based. As to conditions: read-out: Activity.

pIC50: −log10 of the molar value. Activity calls are given as the source filed them. No cut-off for these calls is given here.

Myosin light chain kinase 2, skeletal/cardiac muscle (Homo sapiens), sequence (Q9H1R3 whole entry): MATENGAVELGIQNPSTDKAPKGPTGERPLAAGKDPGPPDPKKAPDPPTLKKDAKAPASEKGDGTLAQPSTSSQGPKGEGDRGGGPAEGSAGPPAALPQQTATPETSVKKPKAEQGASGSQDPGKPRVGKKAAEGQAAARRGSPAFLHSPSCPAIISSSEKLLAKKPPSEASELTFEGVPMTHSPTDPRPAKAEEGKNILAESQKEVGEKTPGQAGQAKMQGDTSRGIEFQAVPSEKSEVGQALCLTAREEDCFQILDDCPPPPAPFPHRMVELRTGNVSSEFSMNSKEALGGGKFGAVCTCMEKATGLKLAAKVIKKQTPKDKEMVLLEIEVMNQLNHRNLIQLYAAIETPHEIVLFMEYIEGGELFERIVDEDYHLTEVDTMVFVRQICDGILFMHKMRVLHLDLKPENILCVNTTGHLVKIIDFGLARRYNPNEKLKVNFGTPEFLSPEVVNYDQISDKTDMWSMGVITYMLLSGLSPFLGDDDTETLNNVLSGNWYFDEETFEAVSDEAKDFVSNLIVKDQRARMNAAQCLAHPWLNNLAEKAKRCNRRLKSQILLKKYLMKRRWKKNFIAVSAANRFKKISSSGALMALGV

Usually half-life stands for how long it takes for the measured level to halve. A word on the pIC50: it is the negative decadic logarithm of the IC50, by convention in mol/L. As for `O=C(Nc1cncc(-c2cc(-c3cccnc3)cs2)c1)C1CC1`, the inhibition is 12.1% in [1]; 1% in data set [2]; 1% in data set [3]; 21% in [7]; “Dose-dependent effect” in data set [9]; 89% in [13]. The inhibition in [14] turned out to be 2%; in data set [15], 8%; in data set [17], 4%; in data set [19], 51.3%. For the same compound, in data set [4], the viability at 72 h, 1 µM was 99%. In data set [5], the half-life at 0.3 µM was 2.4 h. For the same compound, the pIC50 is 6.57 in data set [6]; 7.37 in data set [9]; 7.12 in data set [10]; 8.49 in data set [11]; 7.14 in [12]. Also, the inhibition at 0.25 µM in [8] was found to be 40%. In addition, the inhibition entry in [16] was “inactive”. The viability at 72 h, 10 µM in data set [18] was found to be 98%. Besides, the inhibition at 1.25 µM in data set [20] was found to be 72%. Besides, the viability at 72 h, 3 µM in data set [21] was found to be 102%.

As to `CC(C)(C)OC(=O)N1CCC(C(=O)Nc2cncc(-c3cc(-c4cccnc4)cs3)c2)C1` (stereo not given), the inhibition at 0.25 µM in [8] amounted to 34.9%.

Regarding `CS(=O)(=O)Nc1cncc(-c2cc(-c3cccnc3)cs2)c1`, in data set [8], the inhibition at 0.25 µM turned out to be 23.5%.

`CN(C(=O)C1CC1)c1cncc(-c2cc(-c3cccnc3)cs2)c1`: in data set [8], the inhibition at 0.25 µM was determined as 0.9%.

For the compound `CCN(C(=O)C1CC1)c1cncc(-c2cc(-c3cccnc3)cs2)c1`, the inhibition at 0.25 µM in data set [8] came out at 14.6%.

With `CCn1cc(-c2csc(-c3cncc(NC(=O)C4CC4)c3)c2)cn1`, the inhibition at 0.25 µM in data set [8] was 57%.

For `Cn1cc(-c2csc(-c3cncc(NC(=O)C4CC4)c3)c2)cn1`, the inhibition at 0.25 µM in data set [8] was 78.6%. Further, the pIC50 in data set [12] was 7.17.

On to `CC(C)n1cc(-c2csc(-c3cncc(NC(=O)C4CC4)c3)c2)cn1`, for which the inhibition at 0.25 µM in data set [8] turned out to be 0.7%.

`O=C(Nc1cncc(-c2cccs2)c1)C1CC1`: the inhibition at 0.25 µM in data set [8] was found to be 0%.

`O=C(Nc1cncc(-c2cc(-c3cn[nH]c3)cs2)c1)C1CC1`: the half-life at 0.3 µM in [5] was 2.45 h. Further, the inhibition at 0.25 µM in data set [8] was determined as 58.1%. In data set [12], the pIC50 is 6.86.

Take `CCCn1cc(-c2csc(-c3cncc(NC(=O)C4CC4)c3)c2)cn1`: the inhibition at 0.25 µM in data set [8] is 65.7%. In addition, the pIC50 in data set [12] is 7.01.

Regarding `O=C(Cc1nnn[nH]1)Nc1cncc(-c2cc(-c3cccnc3)cs2)c1`, the inhibition at 0.25 µM in [8] turned out to be 38.5%.

`O=C(CN1CCOCC1)Nc1cncc(-c2cc(-c3cccnc3)cs2)c1`: the inhibition at 0.25 µM in [8] came to 13.9%.

Turning to `CC(=O)Nc1cncc(-c2cc(-c3cccnc3)cs2)c1`, the viability at 72 h, 1 µM in data set [4] was 98%. In addition, the inhibition at 0.25 µM in [8] came to 40.3%. Further, the viability at 72 h, 10 µM in data set [18] was 83%. Moreover, the viability at 72 h, 3 µM in data set [21] is 95%.

As to `CCC(=O)Nc1cncc(-c2cc(-c3cccnc3)cs2)c1`, the inhibition at 0.25 µM in [8] worked out at 49.3%.

In the case of `O=C(CN1CCCCC1)Nc1cncc(-c2cc(-c3cccnc3)cs2)c1`, the inhibition at 0.25 µM in [8] turned out to be 51.8%.

Consider `O=C(Nc1cncc(-c2cc(-c3cccnc3)cs2)c1)C1CCC1`, for which, in data set [8], the inhibition at 0.25 µM amounted to 81%. In addition, the pIC50 in data set [12] was 6.66.

In the case of `CN[C@@H]1C[C@H]2O[C@@](C)([C@@H]1OC)n1c3ccccc3c3c4c(c5c6ccccc6n2c5c31)C(=O)NC4` [STAUROSPORINE], the viability at 72 h, 1 µM in [4] came to 33%.

As for `O=C(Nc1cncc(-c2cc(-c3cccnc3)cs2)c1)C1CCNC1` (stereo not given), in [8], the inhibition at 0.25 µM is 62.7%. In data set [12], the pIC50 is 6.88.

Turning to `O=C(Nc1cncc(-c2cc(-c3cccnc3)cs2)c1)C1CCCCC1`, the inhibition at 0.25 µM in [8] is 51%.
